# Bioassay records as filed in PubChem BioAssay.
# MEKK3 PB1 HTS – modulators of MEKK3-MEK5 PB1 binding, primary screen, biochemical, wildtype MEKK3, multiplex bead flow cytometry, Alexa488-MEK5; binding response (% of control), % at 10 µM; 290,000 tested, 1.4% active; Mitogen-activated protein kinase kinase kinase 3 (Homo sapiens), Q99759; bead-based flow cytometry, Alexa488-MEK5 binding to MEKK3; actives lie on both sides; 0 = blocked by unlabeled MEK5, 100 = vehicle;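 active = binding response more than 3 SD above or below the average of its plate-row segment, actives on both sides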;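 note: Alexa488 bead fluorescence after subtracting the streptavidin-only scavenger bead signal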
# MEKK2 WT-MEK5 – modulators of MEK5 binding to wildtype MEKK2, primary screen, biochemical, multiplex bead flow cytometry, Alexa488-MEK5; 290,000 tested, 1.1% active; AID 1531, 2009; Alexa488-MEK5 binding to MEKK2 WT; actives lie on both sides; Mitogen-activated protein kinase kinase kinase 2 (Homo sapiens), Q9Y2U5; binding response (% of control), % at 10 µM; in the data active = binding response below about 67% or above about 130%
# MEKK2 mut-MEK5 – MEK5 binding signal on mutant MEKK2 PB1, primary screen, biochemical, multiplex bead flow cytometry, Alexa488-MEK5; Alexa488-MEK5 binding to MEKK2 mutant; AID 1530, 2009; percent response, % at 10 µM; 290,000 tested, 0.35% active; in the data active = percent response above about 24%, passing the limit was not always enough
# PREPL inh – PREPL enzyme inhibitors, primary screen, biochemical, fluorescence polarization | Prolyl endopeptidase-like (Homo sapiens), Q4J6C6 | recombinant PREPL, fluorescence polarization activity-based probe | inhibition, % at 5.96 µM | 320,000 tested, 0.68% active | AID 2751, 2010; in the data active = inhibition above about 43%;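 note: 0% = enzyme with DMSO and 100% = wells lacking enzyme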
# Target sequence (Q4J6C6 whole entry, looked up): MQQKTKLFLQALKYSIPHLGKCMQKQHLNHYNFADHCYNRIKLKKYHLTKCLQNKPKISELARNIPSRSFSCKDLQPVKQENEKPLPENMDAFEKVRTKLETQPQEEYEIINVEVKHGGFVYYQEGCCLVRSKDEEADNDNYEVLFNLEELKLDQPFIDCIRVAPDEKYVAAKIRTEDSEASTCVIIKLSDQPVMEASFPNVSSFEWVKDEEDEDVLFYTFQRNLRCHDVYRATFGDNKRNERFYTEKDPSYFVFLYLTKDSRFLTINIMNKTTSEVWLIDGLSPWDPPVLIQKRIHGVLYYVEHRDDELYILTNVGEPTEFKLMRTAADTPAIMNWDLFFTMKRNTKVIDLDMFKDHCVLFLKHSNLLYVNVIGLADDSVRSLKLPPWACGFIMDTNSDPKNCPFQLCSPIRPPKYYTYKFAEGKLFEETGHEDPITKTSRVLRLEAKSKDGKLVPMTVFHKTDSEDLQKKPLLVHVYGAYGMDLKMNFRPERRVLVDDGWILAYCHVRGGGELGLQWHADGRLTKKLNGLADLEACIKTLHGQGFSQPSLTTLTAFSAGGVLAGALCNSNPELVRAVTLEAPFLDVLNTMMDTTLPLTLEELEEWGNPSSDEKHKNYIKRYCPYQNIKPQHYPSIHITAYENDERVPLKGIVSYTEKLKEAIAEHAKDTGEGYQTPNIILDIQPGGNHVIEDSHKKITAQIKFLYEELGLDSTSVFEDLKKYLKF
# UBC13 inh – UBC13 polyubiquitin chain formation inhibitors, primary screen, biochemical, TR-FRET, uHTS. inhibition, % at 20 µM. 330,000 tested, 0.47% active. AID 485273, 2010; in the data active = inhibition above about 45%, passing the limit was not always enough
# Apaf-1 inh – inhibitors of human Apaf-1 apoptosome, primary screen, biochemical, DEVD-Rh110 fluorescence, uHTS | 330,000 tested, 0.71% active | Apoptotic protease-activating factor 1 (Homo sapiens), O14727 | AID 489030, 2010 | reconstituted apoptosome caspase-3 activity | inhibition, % at 20 µM; active = inhibition of at least 40% at 20 µM;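 note: plate controls were DMSO wells for no effect and DEVD-CHO caspase inhibitor wells for full effect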
#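 Assay system: Apoptosome proteins | Medium: pH 7.5 Hepes buffer with CHAPS, BSA, DTT | Also added: Cytochrome c and DEVD-Rh110 substrate | Times: 30 min plus 50 min, RT | Detection: Rhodamine 110 fluorescence at Ex 480/Em 540 nm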
# Apaf-1 inh conf – Apaf-1 inhibitors, single-dose retest, confirmation, biochemical, fluorescence, DEVD-Rh110, 20 µM. AID 504614, 2011. inhibition, % at 20 µM. 1,800 tested, 25% active. reconstituted apoptosome, caspase-3 DEVD-Rh110 fluorescence. shares compounds with Apaf-1 inh;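 active = mean inhibition of at least 40% at 20 µM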;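 note: plate controls were DMSO wells for no effect and DEVD-CHO caspase inhibitor control wells for full effect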
# Rh110 quench – Rh110 fluorescence interference by putative Apaf-1 inhibitors, confirmation, artefact control for Apaf-1 inhibitor project, biochemical, 20 µM | 1,800 tested, under 10 active | activation (fluorescence interference), % at 20 µM | quenched caspase reaction | shares compounds with Apaf-1 inh | AID 504615, 2011;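 active = signal rise of 40% or more at 20 µM, treated as a fluorescence artifact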
# Apaf1 inh interf – fluorescence interference of Apaf-1 inhibitor hits, dose response, artefact control for Apaf-1 inhibitor project; IC50, µM; shares compounds with Apaf-1 inh; 460 tested, under 10 active; fluorescence interference counterscreen, Apaf-1 assay format; call rule not given here
# Starred values were filed as active, the others as inactive; . = no result given. In the library only some 3.1% were active in any assay of this set; here they are far more common.
SMILES,MEKK3 PB1 HTS,MEKK2 WT-MEK5,MEKK2 mut-MEK5,PREPL inh,UBC13 inh,Apaf-1 inh,Apaf-1 inh conf,Rh110 quench,others
CCOCCCNC1=C(Cl)C(=O)c2ccccc2C1=O,86,89,-19,12,-229,48*,30,0,
O=C1COc2ccc(C(=O)CSc3nnnn3-c3ccccc3)cc2N1,104,106,3,7,6,2,.,.,
COc1cc(OC)cc(-c2sc3ccc(OC)cc3c2-c2ccc(OCCN3CCCCC3)cc2)c1,.,.,.,.,.,60*,-3,9,
CN1CCC[C@@H]1CCNC(=O)c1c(-c2ccc3c(c2)OCO3)noc1-c1ccsc1,.,.,.,14,6,40*,11,8,
Clc1ccc(CN2CCCCCC2)cc1,103,109,4,14,3,4,.,.,
CN(C)c1nc(NCc2ccccc2)nc(N/N=C/c2ccc(Br)cc2)n1,103,104,0,3,-11,-2,.,.,
COC(=O)CCCC(=O)N1CCCC(CNS(=O)(=O)c2ccc(OC)cc2)C1 (centres undefined),98,101,-1,5,-13,-8,.,.,
CC(=O)Nc1ccc(S(=O)(=O)/N=C2\C(=O)c3ccccc3C([O-])=C2n2cc[n+](-c3ccccn3)c2)cc1,89,92,-9,14,-103,84*,76*,3,Apaf1 inh interf=>100
Cc1cc(C)c(NC(=O)CN(C)C(=O)CCC(=O)c2ccc(C)s2)c(C)c1,.,.,.,-4,-4,4,.,.,
N#Cc1sc2nc(-c3ccccc3)cc(-c3ccco3)c2c1N,95,89,-1,34,-17,90*,14,-4,
CCCN(Cc1cc2ccccc2[nH]c1=O)C(=O)c1cccc([N+](=O)[O-])c1,121,114,17,-18,8,-14,.,.,
COc1cc2sc3ccc(-c4ccc(N(C)C)nc4)cc3c(=O)c2cc1OC,97,93,-8,33,1,44*,37,5,
CCOC(=O)c1cc(C(C)=O)n2ccccc12,102,96,1,8,1,-9,.,.,
CN(Cc1c(F)cccc1Cl)C(=O)c1ccc(COc2ccccc2)cc1,103,103,10,3,10,53*,37,7,
O=C(c1cncc(Br)c1)N1CCN(S(=O)(=O)c2ccc(Cl)cc2)CC1,106,107,0,2,0,4,.,.,
O=C(Cc1ccccc1)Nc1cc(C(=O)c2ccccc2)ccc1N1CCOCC1,109,107,4,16,10,7,.,.,
C/C(=C\c1ccccc1F)C1Nc2cccc3cccc(c23)N1,.,.,.,22,-32,20,.,.,
Cc1[nH][nH]c(=O)c1C(c1ccc(-c2ccc(Cl)c(Cl)c2)o1)c1c(C)[nH][nH]c1=O,102,98,3,13,-24,79*,30,0,
Cc1cccc2cc(C(c3nnnn3CC3CCCO3)N3CCCc4ccccc43)c(=O)[nH]c12 (centres undefined),70,67,-12,12,-9,30,.,.,
CSc1ccccc1NC(=O)CSc1nnc(COc2ccccc2)o1,97,95,-4,0,2,8,.,.,
COc1ccc(CN2CCN(Cc3cc4ccccc4o3)CC2CCO)cc1C (centres undefined),111,115,16,-4,-2,8,.,.,
